One compound from ChEMBL document CHEMBL3351398, “Discovery of a Potent and Selective DGAT1 Inhibitor with a Piperidinyl-oxy-cyclohexanecarboxylic Acid Moiety” (ACS Med Chem Lett, 2014) can be followed below.

The target in series [1] is T1, Diacylglycerol O-acyltransferase 1 (Mus musculus, UniProt Q9Z2A7).
T1 sequence (Q9Z2A7 whole entry): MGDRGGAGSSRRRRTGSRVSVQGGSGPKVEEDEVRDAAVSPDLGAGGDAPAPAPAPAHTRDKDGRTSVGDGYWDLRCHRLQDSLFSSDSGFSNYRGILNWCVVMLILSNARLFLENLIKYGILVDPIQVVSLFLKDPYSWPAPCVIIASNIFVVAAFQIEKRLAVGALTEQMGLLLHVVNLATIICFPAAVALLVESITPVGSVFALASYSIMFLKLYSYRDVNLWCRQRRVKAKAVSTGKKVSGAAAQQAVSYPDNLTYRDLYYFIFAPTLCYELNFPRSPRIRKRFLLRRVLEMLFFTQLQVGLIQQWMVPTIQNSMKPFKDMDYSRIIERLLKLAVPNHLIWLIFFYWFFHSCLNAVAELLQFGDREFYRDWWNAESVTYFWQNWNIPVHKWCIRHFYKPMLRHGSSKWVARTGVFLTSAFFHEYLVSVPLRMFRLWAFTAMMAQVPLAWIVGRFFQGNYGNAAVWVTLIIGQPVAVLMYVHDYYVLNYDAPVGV
Description: Inhibition of mouse DGAT1.

The target in series [2] is T2, Sterol O-acyltransferase 1 (Homo sapiens, UniProt P35610).
T2 sequence (P35610 whole entry): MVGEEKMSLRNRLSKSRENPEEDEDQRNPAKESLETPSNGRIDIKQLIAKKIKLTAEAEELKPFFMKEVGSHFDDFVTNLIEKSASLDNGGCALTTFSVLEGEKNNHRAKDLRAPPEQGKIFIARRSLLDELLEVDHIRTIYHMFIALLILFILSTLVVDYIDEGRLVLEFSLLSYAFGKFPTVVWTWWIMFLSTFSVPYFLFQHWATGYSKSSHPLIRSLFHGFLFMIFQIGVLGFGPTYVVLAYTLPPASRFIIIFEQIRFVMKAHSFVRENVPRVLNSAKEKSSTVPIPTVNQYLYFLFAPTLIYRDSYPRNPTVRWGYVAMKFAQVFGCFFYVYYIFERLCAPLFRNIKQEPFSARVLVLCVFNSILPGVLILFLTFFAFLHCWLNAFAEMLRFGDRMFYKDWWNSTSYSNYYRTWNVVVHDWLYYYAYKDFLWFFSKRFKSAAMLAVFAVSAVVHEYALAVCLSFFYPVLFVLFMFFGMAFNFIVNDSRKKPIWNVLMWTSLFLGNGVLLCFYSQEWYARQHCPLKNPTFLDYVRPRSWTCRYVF
Description: Inhibition of human ACAT1.

For series [3], the target named is Voltage-gated inwardly rectifying potassium channel KCNH2 (Homo sapiens, UniProt Q12809). The series can be described thus: Displacement of radiolabeled MK499 from human ERG. The essentials:
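hERG off-target activity was measured in a competitive binding assay against radiolabeled MK-499. The value is reported as Ki.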

A short description of series [4]: Solubility in PBS buffer at pH 7. In kind it is physicochemical. The essentials:
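High-throughput solubility test in PBS buffer at pH 2 and at pH 7. Free form and salt forms (TFA, formate, ammonium) were tested separately.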

Series [5] can be described thus: Unbound fraction in mouse plasma. In kind it is ADME, cell-free.
A further series relates to Rattus norvegicus. The series can be described thus: Inhibition of plasma triglyceride accumulation in Sprague-Dawley rat at 3 mg/kg, po dosed 2 hrs before lipid challenge and measured at 18 hrs by lipid tolerance test. In kind it is functional. The essentials:
(§1)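 Rat lipid tolerance test at oral doses of 1 and 3 mpk. Reduction of lipid excursion was normalized to a reference DGAT1 inhibitor given at 10 mpk, set as 100%. Plasma drug levels were the parent and its cis isomer combined, measured 4 h after oral dosing.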

Series [6] is described as follows: Plasma concentration in Sprague-Dawley rat at 1 mg/kg, po dosed 2 hrs before lipid challenge and measured at 4 hrs by lipid tolerance test. In kind it is ADME, organism-based. Details: dose 1 mg/kg, route oral. The essentials: as §1
Series [7] deals with Salmonella typhimurium. Description: Induction of mutagenicity in Salmonella typhimurium TA1535 assessed as increase in number of revertants in presence of metabolic activation. In kind it is toxicity, organism-based. The following applies: salmonella enterica subsp. enterica serovar typhimurium. The essentials: (§2)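 Microbial reverse-mutation (Ames) test in strains TA1535, TA98 and TA100, with and without metabolic activation. The concentration range was 30 to 5000 μg/plate. A positive call required a 2-fold or greater increase in revertants relative to the solvent control.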

Series [8] concerns Salmonella typhimurium. The series can be described thus: Induction of mutagenicity in Salmonella typhimurium TA98 assessed as increase in number of revertants in presence of metabolic activation. In kind it is toxicity, organism-based. The note with it: salmonella enterica subsp. enterica serovar typhimurium. An outline of the steps:
as §2

Series [9] concerns Salmonella typhimurium. The series can be described thus: Induction of mutagenicity in Salmonella typhimurium TA100 assessed as increase in number of revertants in presence of metabolic activation. The following applies: salmonella enterica subsp. enterica serovar typhimurium. In kind it is toxicity, organism-based. An outline of the steps:
as §2

A short description of series [10]: Half life in Sprague-Dawley rat at 1 mg/kg, iv or 2 mg/kg, po. In kind it is ADME, organism-based. The following applies: in vivo.
A short description of series [11]: Oral bioavailability in Beagle dog at 4 mg/kg. In kind it is ADME, organism-based, Canis lupus familiaris. The following applies: in vivo. The essentials:
(§3)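 Single-dose pharmacokinetics. Beagle dogs were dosed at 1 mg/kg iv as a solution in 30% captisol (pH 8) and at 4 mg/kg po in 0.5 methylcellulose.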

The nature of series [12]: AUC in Beagle dog at 4 mg/kg, po. In kind it is ADME, organism-based, Canis lupus familiaris. Details: dose 4 mg/kg, route oral. The following applies: plasma. An outline of the steps: as §3
The subject of the next series is Canis familiaris. Description: AUC in Beagle dog assessed as cis-4-((1-(5-(5-(trifluoromethyl)-1H-benzo[d]imidazol-2-yl)pyridin-2-yl)piperidin-4-yl)oxy)cyclohexanecarboxylic acid at 4 mg/kg, po. Details: dose 4 mg/kg, route oral. In kind it is ADME, organism-based, Canis lupus familiaris, Plasma. The note with it: in vivo. The essentials: as §3
The nature of series [13]: Drug level in plasma of C57BL/6 mouse at 10 mg/kg, po after 3 hrs. Details: dose 10 mg/kg, route oral. In kind it is ADME, organism-based. An outline of the steps: (§4)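 Tissue distribution in C57BL/6 mice. A single oral dose of 10 mg/kg was given as a solution in EtOH/PEG400/water (10:50:40). Parent and its cis isomer were both measured, in μM, in plasma, liver, small intestine, adipose fat and skin at 3 h and 24 h.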

Series [14] can be described thus: Drug level in small intestine of C57BL/6 mouse at 10 mg/kg, po after 3 hrs. In kind it is ADME, organism-based. Details: dose 10 mg/kg, route oral. The following applies: read-out: Drug uptake. The essentials: as §4
A short description of series [15]: Drug level in adipose fat of C57BL/6 mouse at 10 mg/kg, po after 3 hrs. In kind it is ADME, organism-based, Adipose tissue. Details: dose 10 mg/kg, route oral. The following applies: read-out: Drug uptake. An outline of the steps: as §4
Series [16] is described as follows: Drug level in plasma of C57BL/6 mouse at 10 mg/kg, po after 24 hrs. In kind it is ADME, organism-based. Details: dose 10 mg/kg, route oral. The essentials: as §4
Series [17] can be described thus: Drug level in liver of C57BL/6 mouse at 10 mg/kg, po after 24 hrs. In kind it is ADME, organism-based. Details: dose 10 mg/kg, route oral. The note with it: read-out: Drug uptake. An outline of the steps: as §4
The subject of a further series is Liver. The series can be described thus: Drug level in liver of C57BL/6 mouse assessed as cis-4-((1-(5-(5-(trifluoromethyl)-1H-benzo[d]imidazol-2-yl)pyridin-2-yl)piperidin-4-yl)oxy)cyclohexanecarboxylic acid level at 10 mg/kg, po after 24 hrs. The following applies: in vivo, read-out: Drug uptake. Details: dose 10 mg/kg, route oral. In kind it is ADME, organism-based. An outline of the steps:
as §4

In a further series the test system is Plasma. Description: Drug level in plasma of C57BL/6 mouse assessed as cis-4-((1-(5-(5-(trifluoromethyl)-1H-benzo[d]imidazol-2-yl)pyridin-2-yl)piperidin-4-yl)oxy)cyclohexanecarboxylic acid level at 10 mg/kg, po after 3 hrs. In kind it is ADME, organism-based. The following applies: in vivo. Details: dose 10 mg/kg, route oral. An outline of the steps: as §4

The next series has as its system Intestine. Description: Drug level in small intestine of C57BL/6 mouse assessed as cis-4-((1-(5-(5-(trifluoromethyl)-1H-benzo[d]imidazol-2-yl)pyridin-2-yl)piperidin-4-yl)oxy)cyclohexanecarboxylic acid level at 10 mg/kg, po after 3 hrs. In kind it is ADME, organism-based. Details: dose 10 mg/kg, route oral. The following applies: in vivo, read-out: Drug uptake. The essentials:
as §4

For the next series, the system named is Zone of skin. Description: Drug level in skin of C57BL/6 mouse assessed as cis-4-((1-(5-(5-(trifluoromethyl)-1H-benzo[d]imidazol-2-yl)pyridin-2-yl)piperidin-4-yl)oxy)cyclohexanecarboxylic acid level at 10 mg/kg, po after 3 hrs. In kind it is ADME, organism-based. Details: dose 10 mg/kg, route oral. The note with it: in vivo, read-out: Drug uptake. The essentials: as §4

Structures are written as SMILES. In brackets after ≈: the same amount, converted by molar mass. Some results are limits rather than exact numbers.

Sequence of Voltage-gated inwardly rectifying potassium channel KCNH2 (Q12809 whole entry): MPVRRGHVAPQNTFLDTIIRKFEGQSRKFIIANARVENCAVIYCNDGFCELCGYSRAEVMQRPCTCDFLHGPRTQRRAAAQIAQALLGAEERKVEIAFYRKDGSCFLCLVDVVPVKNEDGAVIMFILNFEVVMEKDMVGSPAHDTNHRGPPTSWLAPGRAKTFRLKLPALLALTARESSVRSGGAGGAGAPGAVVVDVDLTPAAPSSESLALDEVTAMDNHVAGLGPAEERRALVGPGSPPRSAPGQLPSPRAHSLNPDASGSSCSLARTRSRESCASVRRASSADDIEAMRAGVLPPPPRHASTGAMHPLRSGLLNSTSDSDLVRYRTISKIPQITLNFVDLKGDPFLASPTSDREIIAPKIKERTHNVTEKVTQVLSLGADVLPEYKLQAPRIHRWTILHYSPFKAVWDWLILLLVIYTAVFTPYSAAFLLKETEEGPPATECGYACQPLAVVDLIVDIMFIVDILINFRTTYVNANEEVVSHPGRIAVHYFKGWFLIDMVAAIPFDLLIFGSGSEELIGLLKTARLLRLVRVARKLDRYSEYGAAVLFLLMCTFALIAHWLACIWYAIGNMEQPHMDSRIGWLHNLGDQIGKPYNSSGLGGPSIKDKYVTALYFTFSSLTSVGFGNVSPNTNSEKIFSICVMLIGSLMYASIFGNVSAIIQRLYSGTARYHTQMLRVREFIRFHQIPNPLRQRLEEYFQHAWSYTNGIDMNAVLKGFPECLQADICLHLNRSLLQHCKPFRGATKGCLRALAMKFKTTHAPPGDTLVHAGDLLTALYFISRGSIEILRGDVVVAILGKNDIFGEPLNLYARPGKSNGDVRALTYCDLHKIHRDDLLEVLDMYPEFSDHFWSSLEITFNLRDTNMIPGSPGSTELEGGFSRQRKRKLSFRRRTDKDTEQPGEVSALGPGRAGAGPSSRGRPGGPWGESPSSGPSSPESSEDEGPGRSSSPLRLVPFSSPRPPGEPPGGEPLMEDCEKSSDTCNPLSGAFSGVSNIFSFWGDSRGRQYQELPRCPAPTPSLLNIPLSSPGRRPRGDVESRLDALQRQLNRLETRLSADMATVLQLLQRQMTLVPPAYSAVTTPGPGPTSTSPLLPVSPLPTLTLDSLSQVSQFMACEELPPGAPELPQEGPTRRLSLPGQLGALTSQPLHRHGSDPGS

As a reminder, the IC50 is the concentration that inhibits the measured activity by half. A high value points to weaker potency in that assay. As usually defined, the Ki is a dissociation constant, usually derived from enzyme kinetics or from competition with a known ligand. The solubility is the concentration that dissolves in the medium under given conditions. Low values mean little dissolved substance, high ones much dissolved substance. Usually fraction unbound stands for free concentration divided by total concentration. High values mean weak binding, low ones extensive binding. As a reminder, the inhibition in vivo is the relative decrease from the control value, in per cent. Read a high inhibition in vivo as a response far below the control. By half-life is commonly meant the time in which the quantity being followed falls by half. Lower therefore signals rapid decline. As a reminder, the AUC is the area under the concentration-time curve, a measure of exposure. For the compound `O=C(O)[C@H]1CC[C@H](OC2CCN(c3ccc(-c4nc5cc(C(F)(F)F)ccc5[nH]4)cn3)CC2)CC1`, the IC50 in series [1] is 0.023 µM; in series [2], more than 10 µM. Besides, affinity in series [3] was put at a Ki of 10 µM. This compound also gave a solubility in series [4] of 153 µM (≈ 74.7 µg/mL). This compound gave a fraction unbound in [5] of 0.078. The compound further yielded an inhibition in vivo at 3 mg/kg with Rattus norvegicus of 80%. Further, the concentration at 4 h in series [6] amounted to 20 nM. For the same compound, the Activity entry in the series on Salmonella typhimurium [7], in the series on Salmonella typhimurium [8] and with Salmonella typhimurium [9] was “Non-toxic” each time. Besides, the half-life in series [10] is 54.6 min. In addition, the bioavailability in [11] came out at 126%. The AUC in [12] was found to be 1.94 µM·h; with Canis familiaris, 0.11 µM·h. The concentration at 3 h came out at 324 nM in [13], 36600 nM in series [14] and 237 nM in [15]. Also, the concentration at 24 h in series [16] was less than 10 nM; in [17], 4020 nM. The concentration with Liver was determined as 672 nM; in the series with Plasma, 54 nM; with Intestine, 5030 nM; in the series with Zone of skin it was 46 nM.
